Data from ChEMBL document CHEMBL4138111, “Nanomolar anti-sickling compounds identified by ligand-based pharmacophore approach” (Eur J Med Chem, 2017).

Tests used:
[1] = target: T1, Adenosine receptor A2b (Homo sapiens) (UniProt P29275); experiment: Antagonist activity at Adenosine receptor subtype 2B in human RBC assessed as change in erythrocyte morphology at 10 uM incubated for 3 hrs with occasional gentle stirring for every 30 min measured for every 12 hrs by microscopic analysis relative to control; assay type: functional, cell-based; parameters: scale not given: the % may be the effect or the level left
T1 sequence (whole entry): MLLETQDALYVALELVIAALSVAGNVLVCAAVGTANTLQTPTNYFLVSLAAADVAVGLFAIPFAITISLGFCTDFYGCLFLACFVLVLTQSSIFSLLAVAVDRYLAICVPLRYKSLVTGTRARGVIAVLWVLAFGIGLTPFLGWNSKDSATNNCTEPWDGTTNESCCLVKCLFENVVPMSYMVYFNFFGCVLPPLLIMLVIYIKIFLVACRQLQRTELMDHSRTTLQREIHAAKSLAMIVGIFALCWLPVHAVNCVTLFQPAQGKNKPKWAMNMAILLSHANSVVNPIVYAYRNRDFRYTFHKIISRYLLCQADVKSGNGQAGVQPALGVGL
Outline: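 RBCs come from sickle cell anemia patients, washed in 0.9% saline and diluted 1:10. Cells are exposed to compound at a single 10 µM final concentration for 3 h at 37 °C, stirred gently every 30 min, then given 2% sodium metabisulfite. Morphology is read by microscopy (40X) every 12 h, counting >500 erythrocytes from five random fields. Triplicate assays; MRS1754 (10 µM) is the reference antagonist.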

[2] = target: T1, Adenosine receptor A2b (Homo sapiens); experiment: Antagonist activity at Adenosine receptor subtype 2B in human RBC assessed as inhibition of NECA-induced-sickling effect by measuring change in erythrocyte morphology preincubated for 3 hrs with occasional gentle stirring for every 30 min followed by incubated for 2 to 12 hrs under normoxic/hypoxic condition measured for every 12 hrs by microscopic analysis; assay type: functional, cell-based
Outline: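 Patient SCA erythrocytes are treated as in the EC50 sickling assay. Compounds are tested at three concentrations (0.03-1) against six NECA concentrations (0.001-1000). Sickling is scored by microscopy. NECA EC50 is determined with and without compound, and the dose ratio is derived from these. pKb is obtained by Schild analysis as log[DR−1] − log[B]. Mean ± SD of five experiments.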

Adenosine receptor = Adenosine receptor (Homo sapiens, UniProt P30542+P29275+P0DMS8+P29274); experiment: Antagonist activity at Adenosine receptor in human RBC assessed as change in erythrocyte morphology incubated for 3 hrs with occasional gentle stirring for every 30 min measured for every 12 hrs by microscopic analysis; assay type: cell-based
Outline: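 Erythrocytes from sickle cell anemia patients are separated by centrifugation (5 min, 16,000 g, 4 °C), washed three times in 0.9% saline and diluted 1:10 in saline. Cells are held with compound at 37 °C for 3 h, then challenged with 2% sodium metabisulfite. Sickled cells (>500 cells, five fields, 40X) are counted. Seven concentrations (0.001-100) are tested. EC50 comes from biphasic nonlinear regression with Hill slopes fixed at 1.0. Mean ± SD of five experiments, each in triplicate.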

J774 = experiment: Cytotoxicity against mouse J774 cells assessed as cell viability up to 100 uM after 72 hrs by AlamarBlue assay; assay type: cell-based; settings: j774, 72 h
Outline: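 J774 murine macrophage-like cells are seeded at 2 × 10^5 cells/well in DMEM with 10% FBS and gentamycin and incubated 2 h at 37 °C, 5% CO2. Compounds are added at five concentrations (6.25-100) for 72 h, in 5% DMSO/saline vehicle. Alamar Blue is then added for 12 h more, with absorbance read at 570 and 600 nm. Gentian violet serves as positive control. Triplicates, three experiments.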

| Compound | Activity [1] | inhibition [2] | pKb [2] | pEC50 (Adenosine receptor) | Activity (J774) |
| --- | --- | --- | --- | --- | --- |
| O=C(CN1CCOC(Cn2cncn2)C1)Nc1cccnc1 (stereo not drawn) | > 70% | Dose-dependent effect | 8.31 | 5.29 | Non-Toxic |
| CCCc1cc(O)nc(SC(C)C(=O)Nc2cc(C)no2)n1 (stereo not drawn) | > 70% | Dose-dependent effect | 9.45 | – | Non-Toxic |
| Cc1cc(NC(=O)CNc2ccc3c(c2)OC(F)(F)O3)on1 | > 70% | Dose-dependent effect | 7.38 | 5.06 | – |
| CCCn1c(=O)c2[nH]c(-c3ccc(OCC(=O)Nc4ccc(C#N)cc4)cc3)nc2n(CCC)c1=O | 54% | Dose-dependent effect | 8.68 | – | – |

The next lines start with results.

| Activity [1] | inhibition [2] | pKb [2] | pEC50 (Adenosine receptor) | Compound | Activity (J774) |
| --- | --- | --- | --- | --- | --- |
| > 70% | Dose-dependent effect | 9.54 | – | CC(OC(=O)c1nccnc1N)C(=O)NCc1ccc2c(c1)OCO2 (stereo not drawn) | – |
| > 70% | Dose-dependent effect | 7.99 | 4.21 | CC(C)c1noc(OCC(=O)NCc2ccc3c(c2)OCO3)n1 | – |
